Screening data deposited in PubChem by Broad Institute.
ERAP1 inh: blocks human ERAP1 aminopeptidase activity | AID 652197 | actives 0.15% (n = 340,000) | recombinant ERAP1, Leu-AMC fluorescence, 60 min | inhibition, % at 10.7 µM;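 active means mean replicate inhibition of at least 30%, or all replicates individually reaching that 30% level; inactive means mean below 30% and not every replicate reaching it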;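 further: 0% = neutral control wells and 100% = L-leucinethiol positive control wells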
DENV2 CPE: inhibitors of DENV2 cytopathic effect. DENV2-infected cells, cytopathic effect rescue, plate reader. actives 1.7% (n = 350,000). AID 651640. CPE inhibition, % at 9.99 µM; in the data active means CPE inhibition above about 20%, passing the limit was not always enough; inconclusive means no clear call, values can overlap the other calls; tested in BHK-21 cells;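 further: 0% = median of neutral control wells and 100% = median of positive control wells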
miR122 inh: miR-122 inhibition in Huh7 cells | Huh7 miR-122 Renilla luciferase sensor, 48 h; neutral wells = 0, positive control = 100 | activation (reporter increase), % at 12.5 µM | actives 0.3% (n = 340,000);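 active means mean replicate activation score at least 90 and every replicate individually at or above 90; inconclusive means only one of the two criteria met; inactive means neither criterion met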;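 further: higher luciferase means less miR-122 activity so hits act as miR-122 inhibitors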
CFTR F508del cor: CFTR F508del correction in bronchial cells; CFBE cells, YFP halide quenching; stimulated with forskolin plus potentiator P3; % fluorescence drop versus neutral controls; activity (quench increase), % at 7.58 µM; actives 0.36% (n = 350,000);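 active means mean added fluorescence quench of at least 8% versus neutral control, with both replicates also reaching 8%; inconclusive means only one of the mean or replicate conditions met; inactive means mean below 8% and not both replicates reaching 8%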;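 further: cells transiently co-express mutant CFTR-F508del with the halide-sensitive YFP; corrector assay measuring rescue of mutant channel to the surface after 24 h compound exposure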
E-selectin induc: E-selectin induction on HUVECs; actives 0.37% (n = 260,000); HUVEC E-selectin immunofluorescence imaging; normalized: neutral wells 0, TNF-alpha wells 100; activation, % at 7.58 µM; P16581;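 active means mean E-selectin-positive cell signal at least 10% of the positive control, reached in at least 60% of replicates, without over 20% cell loss; inconclusive means no rule given, readout overlaps actives, possibly toxicity-flagged; inactive means the rest, including those meeting only one limit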
Target sequence (P16581 whole entry, looked up): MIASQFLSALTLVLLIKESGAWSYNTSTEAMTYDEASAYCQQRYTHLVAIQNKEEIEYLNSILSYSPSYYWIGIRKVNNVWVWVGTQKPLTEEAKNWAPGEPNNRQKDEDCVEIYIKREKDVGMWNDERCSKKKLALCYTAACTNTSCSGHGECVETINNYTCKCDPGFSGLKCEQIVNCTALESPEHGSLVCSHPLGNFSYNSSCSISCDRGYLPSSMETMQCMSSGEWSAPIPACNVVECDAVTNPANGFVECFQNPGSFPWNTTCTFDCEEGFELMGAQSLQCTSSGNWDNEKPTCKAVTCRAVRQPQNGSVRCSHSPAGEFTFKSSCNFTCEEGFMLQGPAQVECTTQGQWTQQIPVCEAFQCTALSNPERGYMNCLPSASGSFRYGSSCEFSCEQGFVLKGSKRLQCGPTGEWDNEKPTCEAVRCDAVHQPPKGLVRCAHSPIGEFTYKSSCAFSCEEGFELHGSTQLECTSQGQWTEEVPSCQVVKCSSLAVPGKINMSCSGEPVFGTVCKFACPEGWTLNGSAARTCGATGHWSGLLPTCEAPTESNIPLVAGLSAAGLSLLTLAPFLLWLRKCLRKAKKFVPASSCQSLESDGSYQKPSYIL
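material = human umbilical vein endothelial cells (HUVEC), E-selectin induction | quantity = 3,000 cells/well | medium = EGM-2 growth medium on 0.1% gelatin-coated wells | technique = immunofluorescence imaging | read-out basis = % PE-positive cells | control set = TNF-alpha positive control, DMSO neutral control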
INS-1E GSIS act: GLuc luminescence reporter in INS-1E cells, primary screen for activators of glucose-dependent secretion of insulin | INS-1E GLuc reporter insulin secretion, 2-3 h | actives 0.61% (n = 370,000) | activation, % at 16.6 µM | AID 743287;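 active means lowest replicate activation of at least 40%, so every replicate reaches that level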;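 further: 0% = median of neutral control wells and 100% = median of IBMX positive control wells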
Numbers without * were called inactive; u = inconclusive; x = not tested or not shown; ! = a repeat was not active; [ ] = another dose, or the depositor's remark. An excerpt weighted towards active compounds, which were near 2.6% of everything screened.

SMILES	ERAP1 inh	DENV2 CPE	miR122 inh	CFTR F508del cor	E-selectin induc	INS-1E GSIS act
C[C@H]1CN([C@@H](C)CO)C(=O)CCCn2cc(nn2)CO[C@H]1CN(C)C(=O)Oc1cccc2ccccc12	x	x	6[16.7 µM]	2	0	13
COc1cc2c(cc1OC)[C@@]13CCN4CC5=CCO[C@H]6CC(=O)N2[C@H]1[C@H]6[C@H]5C[C@H]43	3	3	0	5	x	-1
COC(=O)[C@@H]1[C@@H](CO)[C@@H]2Cn3c(ccc(-c4cccc(OC)c4)c3=O)[C@H]1N2CC1CC1	-1	-1	x	x	0	21
O=C(Cc1ccccc1)N1CCCCN2[C@@H](CO)[C@@H](c3ccc(-c4ccccc4)cc3)[C@@H]2C1	-1	-10	-4[16.7 µM]	1	0	-24
Cc1cc(=O)oc2cc(OCC(=O)N3CCC(C(=O)O)(c4ccccc4)CC3)ccc12	-1	75*	1	0	x	-11
Oc1ccccc1-[n+]1c(-c2ccccc2)cc(-c2ccccc2)cc1-c1ccccc1	0	x	18	0	0	-60
N#Cc1cccc(-c2ccc([C@@H]3[C@@H](CO)N4CCCCN(C(=O)Cc5ccccc5)C[C@@H]34)cc2)c1	-3	38*	-12[16.7 µM]	-3	0	6
O=C(Nc1cccc(C(F)(F)F)c1)OC1CN2CCC1CC2 (configuration not stated)	-3	6	5	1	2	3
c1cc(-c2ccc(C3[C@H]4CNC[C@@H]3N4CC3CC3)cc2)ccn1 (some centres not stated)	-2	10	x	1	1	15
Cc1ccc2c(C)c3ccc4ccccc4c3c[n+]2c1	-172	-11	9	9.2*	2	x
CCOS(C)(=O)=O	-8	48*	3	-3	x	-6
O=C(Cc1ccccc1)N1CCCCN2[C@H](CO)[C@@H](c3ccc(C#Cc4ccccc4)cc3)[C@H]2C1	-4	-2	6[16.7 µM]	0	0	-8
CC=CC(C)=CC(C)C(=O)CC(O)CC1CC(=O)NC(=O)C1 (configuration not stated)	2	2	x	10*	0	-7
O=C(NCCN1CCC2(CC1)C(=O)NCN2c1ccccc1)c1ccccc1F	0	31*	x	0	0	17
COC(=O)C1=C(c2ccc(OC(F)(F)F)cc2)C[C@@H]2CC[C@H]1N2C(=O)N1CCC(O)CC1	-5	13	x	-1	0	2
CCN1C[C@]2(COC)CC[C@H](OC)[C@@]34C5C[C@H]6C(=O)C5[C@](O)(C[C@H]6OC)[C@@](O)(C(OC)C23)[C@@H]14 (some centres not stated)	x	44*	-6	-1	x	12
COC(=O)C1=C(c2cccc(OCc3ccccc3)c2)C[C@@H]2CC[C@H]1N2C(=O)NCCOc1ccccc1	0	90*	-3	-2	0	-21
CCN1[C@@H]2c3ccc(-c4cccc(C(=O)N(C)C)c4)c(=O)n3C[C@H]1[C@H](CO)[C@H]2C(=O)OC	-1	-1	3[16.7 µM]	2	0	-1
CC1CC(C)(O)CC(C(O)CC2CC(=O)NC(=O)C2)C1=O (configuration not stated)	2	u	-9	-11	2	-21
C[N+]1(C)CCc2cc3c(cc2[C@H]1[C@@H]1OC(=O)c2c1ccc1c2OCO1)OCO3	53*!	2	-7	2	0	-2
CCN1/C(=C/C=C/C2=[N+](CC)c3ccccc3C2(C)C)C(C)(C)c2ccccc21	22	-9	-23	-13	131*	-56
c1ccc(Nc2ccc(Nc3ccccc3)cc2)cc1	-6	41*	-9	0	x	20
Cc1ccccc1-[n+]1c(-c2ccccc2)cc(-c2ccccc2)cc1-c1ccccc1	-4	76*	-9	4	0	-33
COC(=O)[C@H]1[C@H](CO)[C@H]2Cn3c(ccc(-c4ccc(F)cc4)c3=O)[C@@H]1N2Cc1ccccc1	5	-6	-3[16.7 µM]	-1	0	-11
Cc1cc([N+](=O)[O-])c(Cl)cc1NC(=O)C(C)C	x	x	x	x	x	17
SMILES	ERAP1 inh	DENV2 CPE	miR122 inh	CFTR F508del cor	E-selectin induc	INS-1E GSIS act
Cc1c(C=C2C(=O)NC(=O)NC2=O)c(=O)n(-c2ccccc2)n1C	-2	-2	3	2	0	0
CCOC(=O)[C@]12Cc3ccc(C)cc3[C@H]1N(C1CCCCC1)C(=O)c1ccccc12	-5	3	x	-3	0	-23
O=C(Cc1ccccn1)N1CC2(C1)[C@H](c1ccccc1)[C@@H](CO)N2Cc1ccccn1	-2	1	x	2	0	16
COc1ccc(-c2nc3ccccc3n2OC(=O)N(C)C)cc1	x	x	114*	x	x	x
CC(C)OC(=O)C1C(c2ccc(I)cc2)CC2CCC1N2C (configuration not stated)	-3	4	x	5	x	16
C=C(C)Cn1c(=O)n(CC2CS2)c2ccccc21 (configuration not stated)	x	x	x	x	x	69*
COC(=O)[C@@H]1[C@@H](CO)[C@@H]2Cn3c(ccc(C4=CCCC4)c3=O)[C@H]1N2CC1CCCCC1	-3	-4	-2[16.7 µM]	4	0	-5
CC1=C2C[C@H]3[C@@H](CC=C4C[C@@H](O)CC[C@@]43C)[C@@H]2CC[C@]12O[C@@H]1C[C@H](C)CN[C@@H]1C2C (some centres not stated)	-2	-13	x	-2	x	x
COc1ccc(CCNCc2cccn2C)cc1OC	4	69*	-1	2	0	4
CCn1c(O)c(C=Nc2ccc(S(N)(=O)=O)cc2)c(=O)n(CC)c1=S	0	-3	x	x	3	x
C/C=C/c1ccc([C@H]2[C@@H](CO)N3CCCCN(C(=O)Cc4ccncc4)C[C@@H]23)cc1	3	140*	-3[16.7 µM]	-1	0	-6
COc1ccc(CC2C(=O)NC(C)C(=O)N(C)C3C(=O)N(C)C(Cc4ccc(O)c(c4)Oc4ccc(cc4)C3O)C(=O)NC(C)C(=O)NC(C)C(=O)N2C)cc1 (configuration not stated)	-1	107*	-14	-1	0	x
CCOC(=O)[C@]12Cc3ccc(C)cc3[C@H]1N(C1CCCCC1)C(=O)c1cc(OC)ccc12	0	55*	x	20*	0	4
COc1ccc2c(c1)C13CCN4CC5=CCOC6CC(=O)N2C1C6C5CC43 (configuration not stated)	-1	71*	2	3	x	x
O=C1NC(=O)C2C1C1(Cl)C(Cl)=C(Cl)C2(Cl)C1(Cl)Cl (configuration not stated)	3	4	3	-1	0	x
O=C(O)[C@@H]1[C@@H](CO)[C@@H]2Cn3c(ccc(-c4cncnc4)c3=O)[C@H]1N2C(=O)NC1CCCC1	1	0	-6[16.7 µM]	-2	-2	5
